We go through 16 compounds from ChEMBL document CHEMBL1130080, “Structure-activity relationships of diverse Annonaceous acetogenins against multidrug resistant human mammary adenocarcinoma (MCF-7/Adr) cells” (J Med Chem, 1997).

The term IC50 denotes the concentration at which inhibition is half-maximal. A higher IC50 goes with lower potency.

≈ marks a conversion by molar mass, not a printed value. Where only a bound is given, the exact number is not on record here.

The test system of one series is NCI/ADR-RES. The series can be described thus: Cytotoxicity against MCF-7/Adr cells. Type of series: functional, cell-based, Homo sapiens. Summed up: (§1)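 MCF-7/Adr cells kept in RPMI with 10% heat-inactivated FCS and 1% pen/strep, plated at 15 000 cells/mL on poly(D-lysine)-coated plates, left overnight at 37 °C. Day 1: compound added in 95% ethanol (1% by volume). Incubated 6 more days, growth read by BCA protein assay (A570), normalized to vehicle wells, n = 4. IC50 from linear regression through three points spanning 50%; R value from that regression.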

Series [1] is described as follows: Statistical significance of IC 50 values; Expressed as R value. Type of series: ADME. Summed up:
as §1

The nature of series [2]: Bullaticin index relates the IC50 values by normalizing to the value of bullatacin for easy comparison. Format: ADME. Summed up:
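Index is IC50 of each compound divided by bullatacin's IC50, from the same 6-day BCA protein growth assay in MCF-7/Adr cells, n = 4.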

In turn, `CCCCCCCCCCCC[C@@H](O)[C@H]1CC[C@H]([C@H]2CC[C@H]([C@H](O)CC[C@H](O)CCCCCCCCC3=C[C@H](C)OC3=O)O2)O1` yielded an IC50 in the series with NCI/ADR-RES of 1.4 µg/mL (≈ 2.2 µM). Also, the Activity in series [1] stood at 1. Further, the Bullatacin index in series [2] amounted to 67.2.
In the series with NCI/ADR-RES, `CCCCCCCCCCCC[C@@H](O)[C@H]1CC[C@H]([C@H]2CC[C@H]([C@H](O)CCCCCC[C@@H](O)CC3=C[C@H](C)OC3=O)O2)O1` showed an IC50 of over 1 µg/mL.
As to `CCCCCCCCCC[C@@H](O)[C@@H]1CC[C@H]([C@H](O)CC[C@H](O)[C@@H]2CC[C@@H](CCCCCCC[C@@H](O)CC3=C[C@H](C)OC3=O)O2)O1` [SYLVATICIN], the Activity in series [1] was determined as 0.94. In series [2], this compound yielded a Bullatacin index of 2.76.
For `CC[C@]1(O)C[C@@H]2CN(CCc3c([nH]c4ccccc34)[C@@](C(=O)OC)(c3cc4c(cc3OC)N(C)[C@H]3[C@@](O)(C(=O)OC)[C@H](OC(C)=O)[C@]5(CC)C=CCN6CC[C@]43[C@@H]65)C2)C1` [VINBLASTINE], the midpoint of inhibition in the series with NCI/ADR-RES, the IC50, lay at 390 µg/mL (≈ 481 µM). In series [1], this compound displayed an Activity of 1. The same compound yielded a Bullatacin index in series [2] of 18.8.
In turn, `CCCCCCCCCCCC[C@H](O)[C@H]1CC[C@H]([C@H]2CC[C@H]([C@H](O)CCCCCCCC[C@@H](O)CC3=C[C@H](C)OC3=O)O2)O1` [SQUAMOTACIN] gave an Activity in series [1] of 1. This compound came in with a Bullatacin index in series [2] of 6.79.
`CCCCCCCCCCCC/C=C\CC[C@@H](O)[C@H](O)CC[C@H](O)[C@@H]1CC[C@@H](CCCCC[C@@H](O)CC2=C[C@H](C)OC2=O)O1` returned an Activity in series [1] of 0.98. For the same compound, the Bullatacin index in series [2] is recorded as 5.26.
`CCCCCCCCCC[C@@H](O)[C@H]1CC[C@@H]([C@H]2CC[C@H]([C@H](O)CCCCCCCCCC[C@@H](O)CC3=C[C@H](C)OC3=O)O2)O1` [TRILOBACIN] returned an IC50 in the series with NCI/ADR-RES of 59.9 µg/mL (≈ 96.2 µM). In series [1], the Activity turned out to be 0.98. In series [2], this compound yielded a Bullatacin index of 2.89.
With `CCCCCCCCCCCC[C@@H](O)[C@H](O)CC[C@H](O)[C@@H]1CC[C@@H](CCC[C@H](O)[C@@H](O)CC[C@@H](O)CC2=C[C@H](C)OC2=O)O1`, the IC50 in the series on NCI/ADR-RES was over 1 µg/mL.
Consider `CCCCCCCCCC[C@H](O)[C@H]1CC[C@H]([C@H](O)CC[C@H](O)[C@@H]2CC[C@@H](CCCCCCC[C@@H](O)CC3=C[C@H](C)OC3=O)O2)O1` [BULLATALICIN], for which the Activity in series [1] is reported as 0.98. Moreover, the Bullatacin index in series [2] came out at 4.72.
On the same counts, the results for `CCCCCCCCCCCC[C@@H](O)[C@H]1CC[C@H]([C@H](O)CCCC[C@H](O)CCCCC[C@@H](O)CC2=C[C@H](C)OC2=O)O1` [ANNONACIN] are 0.99 and 4.19.
In the series on NCI/ADR-RES, `COc1cccc2c1C(=O)c1c(O)c3c(c(O)c1C2=O)C[C@@](O)(C(=O)CO)C[C@@H]3O[C@H]1C[C@H](N)[C@H](O)[C@H](C)O1` [DOXORUBICIN] showed an IC50 of 5.37 µg/mL (≈ 9.88 µM). The Activity in series [1] came to 1. Also, in series [2], the Bullatacin index is on record as 258.5.
In turn, `CCCCCCCCCCCC[C@H](O)[C@@H](O)CC[C@H](O)[C@@H]1CC[C@@H](CCC[C@H](O)[C@@H](O)CC[C@@H](O)CC2=C[C@H](C)OC2=O)O1` had an IC50 in the series on NCI/ADR-RES of over 1 µg/mL.
In series [1], `CCCCCCCCCCCCCC[C@@H](O)[C@H](O)CC[C@H](O)[C@@H]1CC[C@@H](CCCCC[C@@H](O)CC2=C[C@H](C)OC2=O)O1` [GIGANTETROCIN A] came in with an Activity of 0.97. The compound also showed a Bullatacin index in series [2] of 0.5.
For the compound `CCCCC[C@H](O)CCCC[C@H](O)[C@H]1CC[C@H]([C@H]2CC[C@H]([C@H](O)CCCCCCCCCCCCC3=C[C@H](C)OC3=O)O2)O1` [MOTRILIN], in series [1], the Activity was 0.99. The same compound yielded a Bullatacin index in series [2] of 1.23.
In turn, `CCCCCCCCCC[C@@H](O)[C@@H]1CC[C@@H]([C@@H]2CC[C@@H]([C@H](O)CCCCCCCCCC(O)CC3=CC(C)OC3=O)O2)O1` (stereo not given in full) [BULLATACIN] showed an IC50 in the series with NCI/ADR-RES of 10.8 µg/mL (≈ 17.7 µM). In series [1], this compound displayed an Activity of 0.97. The compound further showed a Bullatacin index in series [2] of 1.
Compound `CC[C@]1(O)C[C@H]2CN(CCc3c([nH]c4ccccc34)[C@@](C(=O)OC)(c3cc4c(cc3OC)N(C=O)[C@H]3[C@@](O)(C(=O)OC)[C@H](OC(C)=O)[C@]5(CC)C=CCN6CC[C@]43[C@@H]65)C2)C1` [VINCRISTINE] displayed an IC50 with NCI/ADR-RES of 2.93 µg/mL (≈ 3.55 µM). The Activity in series [1] was 1. In addition, the Bullatacin index in series [2] is given as 141.3.
